Rows were chosen to be rich in hits. Some 3% of all compounds tested hit in one or more screens of this group.
Tn7 DDE FP: DD(E)-Tn7 binding inhibition, primary FP screen | FP displacement of FITC-Tn7 peptide from fibrin DD(E); 0% = median of compound wells per plate | AID 720508 | P02675 | 370,000 tested, 0.13% active | inhibition, % at 8.3 µM;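 active = inhibition above the mean of compounds falling within the control limits plus 3 SD of them, cut at about 14% in these data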;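 note: 0% = plate median of compound wells and 100% = 10 µM Aha-Tn7 peptide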
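assay system = human clot-derived fibrin DD(E) complex | quantity = Fibrin-DD(E) at 2 µM final | timing = 10 min preincubation, 3 h with tracer, room temperature | signal = fluorescence polarization | measure = percent inhibition | benchmarks = high control wells with 10 µM unlabelled Aha-Tn7 peptide (full inhibition) | replicates = singlicate testing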
DDE Tn6 FP inh: disrupts Tn6 cyclic peptide binding to fibrin D-Dimer-E complex. Fibrin DD(E) TRITC-Tn6 fluorescence polarization displacement. inhibition, % at 8.3 µM. 370,000 tested, 0.21% active;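 active = inhibition above a per-campaign cutoff: mean of compounds within control limits plus 3 SD, cut at about 15% in these data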;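 note: 0% = median of all compound wells on the plate and 100% = blocking peptide control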
CendR NRP1 mod: NRP-1/CendR interaction modulation; FAM-RPARPAR peptide binding to NRP-1, fluorescence polarization; AID 602438; O14786; 360,000 tested, 0.85% active; inhibition, % at 25 µM;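 active = inhibition or corrected inhibition above about 18%, plus a signal ratio from 0.5 to 1.5, limit read from the data, passing the limit was not always enough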
proKLK7 act: activators of human kallikrein-7 zymogen; P49862; purified proKLK7, EDANS-DABCYL substrate fluorescence; 100% is mature enzyme control, 0% vehicle; activation, % at 7 µM; 370,000 tested, 0.9% active; AID 652039;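 active = activation above the mean of all tested compounds plus 3 SD, computed per campaign excluding outliers beyond control limits, cut at about 13% in these data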
PLC-gamma1 inh: PLC-gamma1 (human) inhibition, primary screen; P19174; purified PLC-gamma1, fluorogenic substrate, fluorescence; inhibition, % at 12.2 µM; 370,000 tested, 0.84% active; in the data active = inhibition above about 9.5%
PLCb3 inh: PLC-beta3 (human) inhibition, primary screen; Q01970; Purified PLC-beta3, fluorogenic substrate, fluorescence; inhibition, % at 12.2 µM; 370,000 tested, 0.18% active; in the data active = inhibition above about 11%;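 note: 0% = median of compound wells on plate and 100% = full blocker control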
Target sequence (Q01970 whole entry, looked up): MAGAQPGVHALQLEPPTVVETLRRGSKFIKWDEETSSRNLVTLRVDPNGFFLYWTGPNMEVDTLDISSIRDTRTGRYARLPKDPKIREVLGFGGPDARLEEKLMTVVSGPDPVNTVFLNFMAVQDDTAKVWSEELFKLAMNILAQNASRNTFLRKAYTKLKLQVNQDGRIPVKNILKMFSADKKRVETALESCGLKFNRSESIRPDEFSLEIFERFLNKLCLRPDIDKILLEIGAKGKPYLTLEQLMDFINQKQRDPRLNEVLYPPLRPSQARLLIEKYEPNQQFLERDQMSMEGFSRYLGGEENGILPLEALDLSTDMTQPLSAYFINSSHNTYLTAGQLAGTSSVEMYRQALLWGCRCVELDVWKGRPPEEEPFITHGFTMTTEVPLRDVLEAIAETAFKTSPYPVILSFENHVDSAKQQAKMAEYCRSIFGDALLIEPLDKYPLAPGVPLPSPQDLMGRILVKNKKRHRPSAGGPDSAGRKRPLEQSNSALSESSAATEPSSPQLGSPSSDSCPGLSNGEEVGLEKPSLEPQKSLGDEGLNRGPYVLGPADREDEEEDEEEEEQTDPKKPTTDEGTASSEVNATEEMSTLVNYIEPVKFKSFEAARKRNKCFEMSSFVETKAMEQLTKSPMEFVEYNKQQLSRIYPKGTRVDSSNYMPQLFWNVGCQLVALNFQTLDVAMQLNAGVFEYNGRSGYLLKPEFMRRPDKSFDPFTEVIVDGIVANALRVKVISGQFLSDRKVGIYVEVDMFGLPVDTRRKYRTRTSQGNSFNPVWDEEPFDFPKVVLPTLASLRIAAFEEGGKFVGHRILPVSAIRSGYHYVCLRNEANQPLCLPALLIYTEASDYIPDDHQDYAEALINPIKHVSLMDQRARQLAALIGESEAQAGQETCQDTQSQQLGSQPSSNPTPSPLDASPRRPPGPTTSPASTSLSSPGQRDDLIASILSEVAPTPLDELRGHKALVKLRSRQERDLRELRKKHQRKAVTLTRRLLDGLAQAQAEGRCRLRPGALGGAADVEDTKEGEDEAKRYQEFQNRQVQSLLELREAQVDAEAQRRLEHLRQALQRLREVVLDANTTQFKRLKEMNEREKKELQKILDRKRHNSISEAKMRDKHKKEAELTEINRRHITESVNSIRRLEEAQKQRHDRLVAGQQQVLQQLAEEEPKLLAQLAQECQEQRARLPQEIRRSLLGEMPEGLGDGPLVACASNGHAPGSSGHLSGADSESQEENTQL
* marks the source's active call; other numbers are inactive results; i = inactive; / = no result shown; + = active, no number; ! = repeats disagree.

SMILES	Tn7 DDE FP	DDE Tn6 FP inh	CendR NRP1 mod	proKLK7 act	PLC-gamma1 inh	PLCb3 inh
COc1ccccc1C(=O)NC(=O)CSc1nncn1C	-5.5	-5.9	26.2*	-0.6	0.0	-10.8
O=S1(=O)c2ccc(N3CC[C@H](O)C3)cc2OCCCN1C1CC1	-2.8	-8.3	/	0.2	-2.7	-3.5
CCC(C)N(C(=O)CN1C(=O)C2CCCCN2C(=O)c2ccccc21)C(C)CC (stereo unspecified)	-0.6	8.7	/	0.2	-1.5	-2.8
CN[C@H](C)C(=O)NC[C@H]1O[C@@H](n2ccc(N)nc2=O)[C@H](O)[C@@H]1O	-7.7	-2.1	-6.3	-0.3	-0.4	-1.5
N#Cc1nc(-c2ccc(F)cc2)oc1NCCN1CCOCC1	9.2	-9.3	-2.7	7.2	-298.4	-402.3
COC(=O)[C@]12C[C@H](CC(=O)NCC34CC5CC(CC(C5)C3)C4)C(=O)N(Cc3ccco3)C1=C[C@H](C(C)(C)C)O[C@@H]2C	-2.6	2.8	/	0.6	1.4	2.4
C#CCCN([C@H](C(=O)OC)C(C)CC)S(=O)(=O)c1ccccc1Br (stereo partly specified)	2.6	7.8	/	0.7	2.9	1.8
COC(=O)CCC(=O)OC1(C)C(=O)C=C2C=C(C3CC3)N(c3ccccc3)C=C2C1=O (stereo unspecified)	8.5	3.9	12.8	1.6	-42.5	-72.2
Cc1cc(C)n(CCC(=O)N/N=C/c2c(O)ccc3ccccc23)n1	1.3	-7.2	34.1*	-2.0	-10.2	-13.8
COc1cccc2c1C(=O)c1c(O)c3c(c(O)c1C2=O)C[C@@](O)(C(=O)CO)C[C@@H]3O[C@H]1C[C@H](N)[C@H](O)[C@H](C)O1	18.7*	+	141.8	1.4	-63.6	-83.6
O=C1CSc2ccc(C(=O)Nc3cccc(S(=O)(=O)Nc4ccc(Br)cc4)c3)cc2N1	-4.3	+	-2.8	0.0	5.5	-6.4
COC(=O)Nc1sc(C(=O)N(C)C)c(C)c1C(=O)OC	-3.5	1.1	24.0*	-1.0	-6.5	-6.0
CC1Cc2ccccc2N1S(=O)(=O)c1cccc(C(=O)N2CCN(c3ncccn3)CC2)c1 (stereo unspecified)	-1.3	-4.5	35.0*	0.0	1.2	-0.9
Cc1ccc(S(=O)(=O)N2CCC(=O)N(CCOC(=O)Nc3ccccc3C)CC2)cc1	-2.9	-3.1	19.2*	-0.3	0.8	4.3
C=CCOC(=O)N1CCN(C(=O)c2ccc3nc(C)n(C4CCCC4)c3c2)CC1	7.0	-0.5	/	-0.5	6.2	7.0
Cc1ccc(-n2c(SCC(=O)Nc3ccc(OCc4ccccc4)cc3)nnc2-c2cnccn2)cc1	-3.2	-7.5	/	0.5	7.8	3.7
C/C(=N\NC(=O)C1CCCC1)c1ccc(C(C)C)cc1	-2.3	-2.7	26.8*	0.6	-0.9	-6.5
O=C(CC1C(=O)NCCN1Cc1cccc(C(F)(F)F)c1)NCCc1cnccn1 (stereo unspecified)	-3.6	-3.2	20.9*	-0.4	-6.3	-24.1
Cc1ccccc1NC(=O)COc1ccc2c(c1)OC(C)(C)CC2=O	1.4	9.1	2.3	-0.1	0.8	-3.3
Cc1cc(C=O)c(C)n1-c1ccc(N2CCCCC2)c([N+](=O)[O-])c1	4.2	1.4	40.8*	0.4	0.9	1.9
C[C@@]12CCC3[C@@](CCC4[C@@]3(C)CCC[C@@]4(C)C(=O)NC3CCCCC3)(CC1=O)C2 (stereo partly specified)	-4.6	-3.6	32.2*	0.0	2.0	-0.8
C=CCn1c(N)cc(=O)nc1SC(C)C(=O)Nc1cccc2ccccc12 (stereo unspecified)	2.5	-6.0	21.6*	0.6	-13.0	-16.0
Cc1ccc(-c2nnn(CC(=O)N(c3cccc(F)c3)C(C(=O)NC(C)(C)C)c3ccco3)n2)o1 (stereo unspecified)	2.6	1.0	43.5*	0.1	-0.5	-1.6
Cc1ccc(NC(=O)N2CCC(c3nc4ccc(Cl)cc4[nH]3)CC2)cc1F	-2.4	-2.2	/	-0.2	0.1	-0.8
O=C1[C@@H](C2CC2)[C@@H]2c3ccccc3C=NN2[C@@H]2c3ccccc3C=NN12	-5.1	5.2	/	-0.1	4.0	-5.8
SMILES	Tn7 DDE FP	DDE Tn6 FP inh	CendR NRP1 mod	proKLK7 act	PLC-gamma1 inh	PLCb3 inh
CN(Cc1nc(-c2ccccn2)no1)S(=O)(=O)c1ccc(Br)cc1	9.3	11.8	27.5*	-0.6	0.6	4.8
CCOC(=O)[C@@]12CCC3=C1N(CCC3)C(=O)[C@H](CC(=O)N1CCSCC1)C2	2.4	6.9	/	0.0	0.3	2.4
C=CCN1C=C2C(=O)C(C)(OC(=O)CCC(=O)OC)C(=O)C=C2C=C1C1CC1 (stereo unspecified)	-2.3	6.0	37.9*	1.2	-30.2	-39.0
Cc1cc(C(=O)O[C@@H]2CCC[C@@]3(C(=O)N(Cc4ccccc4)c4ccccc43)[C@H]2NC(=O)CCc2ccccc2)no1	-7.3	-3.8	/	-0.1	3.4	5.3
CCOC(=O)C(C(=O)NCc1ccc(F)cc1)c1ncc(C(F)(F)F)cc1Cl (stereo unspecified)	0.0	-2.4	24.7*	0.0	-1.1	-0.2
CCOC(=O)[C@]12CCCC=C1N(Cc1ccco1)C(=O)[C@H](CC(=O)N1CCSCC1)C2	-1.4	-4.7	20.0*	0.1	1.0	3.0
Cc1ccc(-n2c(SCC(=O)N/N=C/C=C\c3ccccc3[N+](=O)[O-])nnc2-c2ccccc2)cc1	-6.2	-4.5	/	0.5	2.6	1.7
COc1cc(/C=N/NC(=O)C(Cc2c[nH]c3ccccc23)NC(=O)OCc2ccccc2)cc([N+](=O)[O-])c1O (stereo unspecified)	-0.8	4.1	17.5	0.3	11.4*	9.5
Cc1ccc(-c2cc(C(=O)NN=Cc3ccc(F)cc3)[nH]n2)cc1C	1.4	-12.3	/	-1.1	2.2	0.1
C[C@@H]1[C@@H](O)C[C@@]2(C[C@H](O)c3cc(F)ccc3O2)O[C@H]1c1ccccc1Cl	-5.0	-0.9	/	0.6	-4.8	-4.5
C=Cc1c(C)c2cc3[nH]c(cc4nc(cc5nc(cc1[nH]2)C(C)=C5CCC(=O)O)C(CCC(=O)O)=C4C)c(C)c3C=C	-0.7	31.1*	20.4*!	1.2	-30.9	-40.2
COc1ccc(-c2cn3cccnc3n2)cc1NC(=O)c1cc(OC)c(OC)c(OC)c1	3.2	-11.6	6.2	5.2	i	i
COc1cc(C(=O)n2nc(C)cc2C)ccc1O	-2.5	-0.2	33.0*	0.1	-0.4	-0.7
CCCCn1c(N)c(N(CCOC)C(=O)COC(=O)c2ccccc2OCC)c(=O)[nH]c1=O	0.0	1.3	3.8	0.2	-1.8	-8.7
COc1ccc(C(=O)Nc2c(F)c(F)c(F)c(F)c2F)c(OC)c1	4.2	2.3	20.2*	-0.3	-0.1	-3.1
O=C(C1CCC1)n1ccc2ccc(-c3ccc4ccn(Cc5ccccc5)c4c3)cc21	-0.6	3.6	/	-1.0	-4.5	-6.8
O=C(NCc1ccc(F)c(F)c1)C1C2C=CC3(CN(Cc4ccccc4)C(=O)C13)O2 (stereo unspecified)	-1.0	3.3	/	0.2	1.9	0.1
COC(=O)CCC(=O)OC1(C)C(=O)C=C2C=C(C3CC3)N(CCc3c[nH]c4ccccc34)C=C2C1=O (stereo unspecified)	3.0	-10.4	-0.1	2.3	-20.2	-26.1
O=C1C2C3C=CC(C3)C2C(=O)N1c1ccccc1 (stereo unspecified)	1.1	2.6	-17.3	-0.4	2.7	3.7
CCCCn1nnnc1NCc1cccc(OC)c1OC	5.5	7.6	23.2*	-0.8	1.0	1.1
CC(=O)NNc1nc(-c2ccccc2)cs1	-4.8	5.4	-8.5	-1.3	-55.8	-66.7
COC(=O)CCC(=O)OC1(C)C(=O)C=C2C=C(C3CC3)N(C(CO)CO)C=C2C1=O (stereo unspecified)	-10.5	2.7	26.6*	0.3	-19.9	-19.0
Cc1ccc(S(=O)(=O)N2CCC(c3nc4ccccc4o3)CC2)s1	-8.4	-4.7	/	0.0	7.5	4.2
O=C(c1cccc2ccccc12)N1CCC(N2CCN(c3ccccc3)CC2)CC1	4.1	-5.4	-2.7	0.0	14.6*	4.5
